Hits are enriched below; roughly 2.3% of the tested compounds scored in any of these assays.
HTRA1 inh: inhibitors of human serine peptidase HTRA1 | inhibition, % at 5.96 µM | Q92743 | recombinant HTRA1, FP-rhodamine activity-based probe, fluorescence polarization | actives 0.5% (n = 340,000) | AID 504803; in the data active = inhibition above about 36%;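 note: 0% = enzyme with DMSO and 100% = wells lacking enzyme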
Target sequence (Q92743 whole entry, looked up): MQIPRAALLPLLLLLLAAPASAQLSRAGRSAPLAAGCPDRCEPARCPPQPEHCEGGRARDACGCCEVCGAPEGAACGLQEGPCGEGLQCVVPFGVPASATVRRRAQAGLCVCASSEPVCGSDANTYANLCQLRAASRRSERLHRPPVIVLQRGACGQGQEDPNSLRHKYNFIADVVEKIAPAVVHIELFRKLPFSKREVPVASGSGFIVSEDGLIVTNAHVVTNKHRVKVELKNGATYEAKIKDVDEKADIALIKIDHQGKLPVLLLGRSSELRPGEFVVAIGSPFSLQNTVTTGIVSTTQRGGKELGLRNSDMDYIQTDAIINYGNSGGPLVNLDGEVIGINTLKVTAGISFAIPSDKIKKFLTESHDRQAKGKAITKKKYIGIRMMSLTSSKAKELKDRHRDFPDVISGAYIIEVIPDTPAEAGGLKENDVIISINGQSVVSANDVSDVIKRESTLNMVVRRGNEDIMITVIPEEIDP
SIAE primary: blocks human sialic acid acetylesterase; Q9HAT2; SIAE FP-Rh probe binding, fluorescence polarization; inhibition, % at 9.66 µM; actives 0.69% (n = 370,000); AID 1053197;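 active = inhibition above a cutoff: mean of compounds within the control limits plus 3 SD of those, cut at about 17% in these data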;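 note: 0% = plate median of compound wells and 100% = probe without SIAE protein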
pPAFAH FP inh: pPAFAH (human) enzyme inhibition | AID 463082 | inhibition, % at 3.39 µM | recombinant pPAFAH, FP-rhodamine probe fluorescence polarization | Q13093 | actives 1.5% (n = 330,000);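 active = inhibition above the mean inhibition across the screen plus 3 SD, cut at about 25% in these data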;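 note: inhibitors block binding of the rhodamine activity-based probe so polarization drops; 0% = enzyme with DMSO and 100% = wells lacking pPAFAH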
ABHD4 inh: inhibitors of mouse ABHD4; inhibition, % at 8.92 µM; AID 720543; Q8VD66; actives 0.54% (n = 370,000); purified mABHD4, FP-Rh probe fluorescence polarization;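 active = inhibition exceeding the mean over every tested compound plus 3 SD, cut at about 30% in these data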;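 note: 0% = plate median of compound wells and 100% = S159A mutant with DMSO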
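Test system: mABHD4 protein | Buffer or medium: HEPES pH 7.0 buffer, 150 mM NaCl, 0.01% Pluronic F-127 | Probe or stimulus: FP-Rh fluorescent activity-based probe, added after compound pre-incubation | Timing: Pre-incubation 45 min, probe exposure 60 min, at 25 °C | Technique: Fluorescence polarization, excitation 525 nm, emission 598 nm, BODIPY TMR filters | Repeats: Single well per compound (singlicate)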
TCR CD3 inh: inhibitors of human TCR-CD3 interaction | inhibition, % at 9.4 µM | actives 0.37% (n = 360,000) | TAMRA-labeled TCR probe fluorescence, biochemical;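 note: recombinant mutant TCR 2C K166C tagged with TAMRA read by polarization; 0% = receptor in buffer alone and 100% = receptor with positive control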
pPAFAH confirm: confirmation of human plasma PAF acetylhydrolase (pPAFAH) inhibitors; shares compounds with pPAFAH FP inh; recombinant pPAFAH, FP-Rh probe fluorescence polarization; inhibition, % at 3.39 µM; actives 72% (n = 2,300);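 active = mean inhibition of the triplicate above the hit cutoff set for the earlier primary screen, cut at about 25% in these data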;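 note: 0% = enzyme with DMSO and 100% = wells lacking pPAFAH enzyme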
HTRA1 inh conf: HTRA1 (human) inhibition, confirmation; shares compounds with HTRA1 inh; recombinant HTRA1, FP-rhodamine activity-based probe, fluorescence polarization; inhibition, % at 5.96 µM; actives 66% (n = 1,600);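 active = mean inhibition over three repeats above a set limit taken from the earlier primary screen, cut at about 37% in these data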;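 note: 0% = HTRA1 with DMSO and 100% = wells lacking HTRA1; inhibitors block probe binding so polarization drops and inhibition rises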
BSA TAMRA ctr: counter-screen for TCR-CD3 interaction inhibitors: BSA probe | shares compounds with TCR CD3 inh | TAMRA-labeled BSA probe fluorescence counterscreen | inhibition, % at 9.4 µM | actives 10% (n = 1,200); in the data active = inhibition above about 23%;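 note: 0% = buffer low control and 100% = reference high control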
TCR-CD3 conf: TCR-CD3 interaction inhibition, confirmation. shares compounds with TCR CD3 inh. TAMRA-labeled TCR probe fluorescence binding assay. inhibition, % at 9.4 µM. actives 48% (n = 1,200). AID 652036
ABHD4 confirm: ABHD4 (mouse) inhibition, FP confirmation | purified mABHD4, FP-Rh probe fluorescence polarization | inhibition, % at 8.92 µM | shares compounds with ABHD4 inh | actives 55% (n = 1,800);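 active = mean inhibition across replicates above the hit cutoff set in the primary screen, cut at about 30% in these data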;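 note: 0% = wild-type ABHD4 with DMSO and 100% = catalytically dead S159A mutant with DMSO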
SIAE confirm: confirmation of human SIAE inhibitors; actives 13% (n = 2,300); AID 1117263; inhibition, % at 9.66 µM; SIAE FP-Rh activity-based probe, fluorescence polarization; shares compounds with SIAE primary;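 active = mean inhibition of the replicates above the hit cutoff set in the primary screen, cut at about 17% in these data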;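 note: 0% = SIAE with DMSO and probe and 100% = probe without SIAE; inhibitors lower polarization as more probe stays unbound to SIAE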
* hit, by the source's call; nt = not tested or not shown; + = active, no number. Cut-off read from the data, not from the text of the source, unless noted: active = inhibition above about 19%; inactive = the rest.

SMILES	HTRA1 inh	SIAE primary	pPAFAH FP inh	ABHD4 inh	TCR CD3 inh	HTRA1 inh conf	others
CC(C)(C)c1nc(N2CCN(C(=O)c3ccco3)CC2)c2nnn(Cc3ccccc3Cl)c2n1	-11	nt	11	nt	nt	nt
CCOc1ccc(-n2c(O)c(C=Nc3ccc(N(CC)CC)cc3)c(=O)[nH]c2=O)cc1	3	7	3	14	-1	nt
COc1ccccc1CCNCc1cc2c(cc1[N+](=O)[O-])OCO2	42*	7	8	14	4	10
CC1=C[C@@H]2c3cccc4[nH]cc(c34)C[C@H]2N(C)C1	40*	17*	5	19	13	16	SIAE confirm=1
CN1C[C@H](CO)C=C2c3cccc4[nH]cc(c34)C[C@H]21	16	14	7	22	4	nt
NCCc1cc(O)c(O)cc1O	73*	91*	nt	45*	170*	48*	BSA TAMRA ctr=+;TCR-CD3 conf=+;ABHD4 confirm=92*
CCOC(=O)c1cc2c(cn1)[C@@H](CCO)NC2	2	-4	nt	3	9	nt
C=CCN1CCc2cccc3c2[C@H]1Cc1ccc(O)c(O)c1-3	63*	15	17	44*	7	80*	ABHD4 confirm=24
COc1cccc(NC2=NCCCS2)c1	-2	9	-2	1	1	nt
NP(=O)(OCCCCc1ccccc1)Oc1ccccc1Cl (stereo not drawn)	3	43*	70*	-8	-2	nt	pPAFAH confirm=74*;SIAE confirm=38*
CCCNC(=O)N1[C@H]2CC[C@@H]1C(C(=O)OC)=C(c1cc3ccccc3o1)C2	2	-4	1	0	-4	nt
CC(C)Sc1nnc(OC(=O)N(C)C)n1-c1ccccc1	0	-5	0	0	1	nt
CCOC(=O)C1CCCN(c2ccc([N+](=O)[O-])c3nonc23)C1 (stereo not drawn)	47*	21*	nt	67*	140*	56*	BSA TAMRA ctr=168*;TCR-CD3 conf=134*;ABHD4 confirm=56*;SIAE confirm=47*
CC[n+]1c(-c2ccccc2)c2cc(N)ccc2c2ccc(N)cc21	109*	54*	nt	82*	90*	118*	BSA TAMRA ctr=103*;TCR-CD3 conf=93*;ABHD4 confirm=105*;SIAE confirm=67*
COc1cc(C(O)CNC(C)C)cc(F)c1OC (stereo not drawn)	2	2	3	0	-4	nt
CN(C)[C@@H]1C(=O)C(C(N)=O)=C(O)[C@@]2(O)C(=O)C3=C(O)c4c(O)ccc(Cl)c4[C@@](C)(O)[C@H]3C[C@@H]12	40*	9	30*	57*	11	15	ABHD4 confirm=8
O=C1NC(=O)N(c2ccccc2)C(=O)/C1=C/c1ccoc1	-2	-7	13	10	24*	nt	BSA TAMRA ctr=-1;TCR-CD3 conf=4
CC/C(=N\NC(=O)c1ccccc1Cl)c1c(O)n(C2CCCCC2)c(=O)[nH]c1=O	7	0	0	-3	21*	nt	BSA TAMRA ctr=-5;TCR-CD3 conf=18
COC(=O)C1=C(c2ccc(F)cc2OCc2ccccc2)C[C@@H]2CC[C@H]1N2C(=O)NCc1ccc(Br)cc1	-53	-7	6	-15	-2	nt
COc1ccc(-n2c(/C=C/c3ccc(O)c(OC)c3)nc3ccccc3c2=O)cc1	-8	8	13	1	-4	nt
CC12C=CC(=O)C=C1CC(O)C1C2CCC2(C)C1CCC2(C)O (stereo not drawn)	6	-1	nt	-1	11	nt
COc1ccc(Br)cc1CNCCc1ccc2c(c1)OCO2	8	-4	-3	7	-1	nt
O=C1/C(=C\c2cc3c(cc2Br)OCO3)N2CCC1CC2	-5	nt	2	nt	nt	nt
Oc1ccc(/C=N/NP(=S)(c2ccccc2)c2ccccc2)cc1O	58*	-9	19	24	-2	62*
O=C(COC(=O)Cc1ccccc1)NC(=O)NC1CCCCC1	36*	3	-4	2	8	38*
SMILES	HTRA1 inh	SIAE primary	pPAFAH FP inh	ABHD4 inh	TCR CD3 inh	HTRA1 inh conf	others
COc1nc(C)nc(NC(=O)NS(=O)(=O)c2ccccc2Cl)n1	4	-3	2	8	-4	nt
CCN(CC)c1ccc(N=Cc2c(O)[nH]c(=O)[nH]c2=O)cc1	53*	10	45*	57*	13	20	pPAFAH confirm=3;ABHD4 confirm=1
CCOc1ccccc1-n1c(O)c(C=Nc2ccc(N(CC)CC)cc2)c(=O)[nH]c1=O	58*	11	44*	67*	24*	4	pPAFAH confirm=5;BSA TAMRA ctr=2;TCR-CD3 conf=1;ABHD4 confirm=13
O=C(N/N=C/c1c(O)n(CCc2ccccc2)c(=O)[nH]c1=O)c1ccccc1O	35	7	22	39*	23*	nt	BSA TAMRA ctr=-4;TCR-CD3 conf=28*
Cc1c(C)c2ccc(OCC(=O)N3C[C@H]4C[C@@H](C3)c3cccc(=O)n3C4)cc2oc1=O	-2	4	2	0	12	nt
CCN(CC)c1ccc(N=Cc2c(O)n(-c3ccccc3C)c(=O)[nH]c2=O)cc1	60*	12	38*	64*	18	nt	pPAFAH confirm=7;ABHD4 confirm=4
Cn1ccnc1P(=S)(c1nccn1C)c1nccn1C	71*	0	0	3	2	106*
CC(=O)c1ccc2c(c1)C1C(Cl)C(Sc3ccccc3[N+](=O)[O-])CC1C(C(=O)O)N2 (stereo not drawn)	88*	21*	54*	54*	28*	71*	pPAFAH confirm=27*;BSA TAMRA ctr=-2;TCR-CD3 conf=17;ABHD4 confirm=104*;SIAE confirm=8
O=C(NCC1=C(c2ccc3ccccc3c2)C[C@@H]2CC[C@H]1N2Cc1ccco1)c1nccs1	-9	-4	nt	-3	-3	nt
COc1cccc(-n2c(/C=C/c3ccc(O)c(O)c3)nc3ccccc3c2=O)c1	58*	-3	33*	21	14	47*
O=C(N/N=C/c1c(O)n(CCc2ccc(F)cc2)c(=O)[nH]c1=O)c1ccccc1	nt	3	10	-1	10	nt
Cc1cccc(N=Cc2c(O)n(C)c(=O)n(C)c2=O)c1	5	-2	2	1	4	nt
CCN(CC)c1ccc(N=Cc2c(O)n(Cc3ccccc3)c(=O)[nH]c2=O)cc1	8	8	-2	13	2	nt

Source: PubChem
